Columns and labels:
L6 = experiment: Inhibition of cholesterol synthesis in rat L6 cells assessed as reduction of [14C]-cholesterol level using [14C]-acetic acid preincubated for 3 hrs before addition of [14C]-acetic acid by scintillation counting; format: functional, cell-based
In short: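 Cholesterol synthesis inhibition measured in rat hepatocytes and rat myocyte cell line, giving IC50 for each. Mean ± SEM of n ≥ 2 independent determinations.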

Homo sapiens [1] = experiment: Inhibition of HMG-CoA reductase in human assessed as decrease in AUC (0 to 24 hrs) of mevalonate level in plasma at 3 mg administered as single dose relative to control; format: functional
Syrian golden hamster = experiment: Inhibition of cholesterol synthesis in golden syrian hamster assessed as reduction of [14C]-cholesterol level at 10 mg/kg, po followed by 3 hrs after treated with 80 uCi, ip of [14C]-sodium acetate measured after 5 hrs by liquid scintillation counting relative to control; format: functional; conditions: Mesocricetus auratus
In short: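 Separate hamster groups dosed po at 10 mg/kg at t = 0 h. 14C sodium acetate ip at t = 3 h, blood 14C cholesterol at t = 5 h. Percent change vs untreated controls, n = 8/group.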

Plasma [2] = experiment: fAUC (0 to infinity) in human plasma at 240 mg administered as single dose; format: ADME, cell-free
In short: (§1)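 Phase 1 single ascending oral dose in healthy volunteers, with N per dose group. Total plasma Cmax and AUC(0-∞) were measured. Free-drug exposures were derived from these using plasma protein binding (human plasma fu measured at 0.5 μg/mL).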

Homo sapiens [3] = experiment: Inhibition of HMG-CoA reductase in human assessed as decrease in AUC (0 to 72 hrs) of mevalonate level in plasma at 240 mg administered as single dose relative to control; format: functional
[4] = AUC (0 to infinity) in human plasma at 10 mg administered as single dose; format: ADME, cell-free; design: dose 10 mg, time infinity
In short: (§2)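 Phase 1 single ascending oral dose in healthy volunteers, about 5–6 subjects per dose. Total plasma drug Cmax and AUC(0-∞) were measured. Free-drug exposures were derived using plasma protein binding.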

Plasma [5] = experiment: fAUC (0 to infinity) in human plasma at 80 mg administered as single dose; format: ADME, cell-free; in short: as §1
Homo sapiens [6] = experiment: Inhibition of HMG-CoA reductase in human assessed as decrease in AUC (0 to 72 hrs) of mevalonate level in plasma at 20 mg administered as single dose relative to control; format: functional
Homo sapiens [7] = experiment: Inhibition of HMG-CoA reductase in human assessed as decrease in AUC (0 to 24 hrs) of mevalonate level in plasma at 80 mg administered as single dose relative to control; format: functional
[8] = Terminal half life in human plasma at 5 mg administered as single dose; format: ADME, cell-free; conditions: read-out: beta t1/2 (converted)
Plasma [9] = experiment: fCmax in human plasma at 160 mg administered as single dose; format: ADME, cell-free; in short: as §1
[10] = Terminal half life in human plasma at 160 mg administered as single dose; format: ADME, cell-free; conditions: read-out: beta t1/2 (converted)
[11] = AUC (0 to infinity) in human plasma at 5 mg administered as single dose; format: ADME, cell-free; design: dose 5 mg, time infinity; in short: as §2

| fAUC (Plasma [2]) [ng·h/mL] | AUC(0-inf) [4] [ng·h/mL] | fAUC (Plasma [5]) [ng·h/mL] | half-life [8] [h] | fCmax (Plasma [9]) [ng/mL] | half-life [10] [h] | AUC(0-inf) [11] [ng·h/mL] | SMILES | IC50 (L6) [nM] | inhibition (INH) (Homo sapiens [1]) [%] | inhibition in vivo at 10 mg/kg (Syrian golden hamster) [%] | inhibition (INH) (Homo sapiens [3]) [%] | inhibition (INH) (Homo sapiens [6]) [%] | inhibition (INH) (Homo sapiens [7]) [%] |
| --- | --- | --- | --- | --- | --- | --- | --- | --- | --- | --- | --- | --- | --- |
| 7.89 | 2.71 |  |  |  |  |  | O=C([O-])C[C@H](O)C[C@H](O)CCn1c(-c2ccc(F)cc2)nc(C(=O)NCc2cccc(F)c2)c1C1CC1.[Na+] | 444 | -5 | -43 | -30 |  |  |
|  |  | 602 | 4.54 | 347 | 8.87 | 434 | Cc1ccc(CNC(=O)c2nn(-c3ccc(F)cc3)c(CC[C@@H](O)C[C@@H](O)CC(=O)O)c2C(C)C)cc1 |  |  |  |  | -17 | -65 |
